Assay outcomes: PubChem BioAssay, SRMLSC
Many of the other results were omitted from the sample, so hits are more common in it than they were.
HUVEC prolif 384: blocks proliferation of human endothelial cells. HUVEC proliferation, CellTiter-Glo luminescence, 72 h; hits give low values. viability, % at 10 µM (by protocol). 1.1% of 86,000 active;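 active = viability at or below 30%; inactive = viability above 30%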;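 also: 100% = median luminescence of DMSO-only cell control wells on each plate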
HCT116 bCat-KO: beta-catenin-lacking colon tumor cell growth suppression; HCT116 beta-catenin knockout viability, CellTiter-Glo, 60 h; hits give low values; viability, % at 10 µM; 1.5% of 140,000 active; AID 818;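 active = viability at or under a set limit, the compound median less 4 SD, cut at about 6% in these data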;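 also: 0% = Hyamine 1622 control at 20 µM and 100% = untreated cell control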
H69AR inhibit: blocks growth of human H69AR lung tumor cells | H69AR lung tumor viability, ATP luminescence, 72 h; hits give low values | 6% of 85,000 active | viability, % at 10 µM | AID 598;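 active = viability at or below 40%; inactive = viability above 40%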;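 also: multidrug resistant small cell line overexpressing MRP-1 efflux transporter; 100% = mean luminescence of untreated control wells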
Fibroblast inh: blocks proliferation of human lung fibroblasts; LL 47 human lung fibroblast viability, ATP luminescence; hits give low values; viability, % at 10 µM; 1.1% of 85,000 active;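 active = viability at or below 50% in the single dose screen; inactive = viability above 50%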;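 also: compound exposure lasted 72 h before the ATP readout; 100% = median luminescence of untreated cell-only wells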
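Signal: luminescent ATP detection, CellTiter-Glo; assay system: LL 47 human lung fibroblasts; input: 1,150 cells/well; incubation: overnight cell rest, 72 h compound treatment at 37 °C; measure: % viability versus median cells-only luminescence; medium: IMEM growth medium with 15% fetal bovine serum; dosing: compound addition at 0.1% DMSO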
HCT116 PTEN-null: suppresses growth of cells with PTEN deletion | HCT116 PTEN-null viability, CellTiter-Glo, 60 h; hits give low values | viability, % at 10 µM | AID 827 | 1.2% of 140,000 active;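 active = viability at or below a set limit, 4 SD under the median of all tested compounds, cut at about 3.7% in these data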;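 also: PTEN knockout HCT116 line with beta catenin targeted HCT116 as companion control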
* marks the source's active call; other numbers are inactive results.

For CC(=O)Oc1cccc(N2C(=O)c3ccc(C(=O)O)cc3C2=O)c1 the results were HUVEC prolif 384 97.2, HCT116 bCat-KO 107.4, H69AR inhibit 2.0*, Fibroblast inh 93.0 and HCT116 PTEN-null 109.1.
CC(Oc1ccc(Cl)cc1Cl)C(=O)Nc1ccncc1 (configuration not stated) was read as HUVEC prolif 384 81.1, HCT116 bCat-KO 60.8, H69AR inhibit 34.2*, Fibroblast inh 83.0 and HCT116 PTEN-null 49.1.
`COC(=O)C1CCN(C(=O)COc2ccc(Cl)cc2)CC1` gave HUVEC prolif 384 100.4, HCT116 bCat-KO 96.8, H69AR inhibit 95.3, Fibroblast inh 94.9 and HCT116 PTEN-null 96.4.
Screening CCN(CC)c1ccc(NC(=O)c2cccnc2)c(C)c1 returned HUVEC prolif 384 88.9, HCT116 bCat-KO 49.3, H69AR inhibit 39.7*, Fibroblast inh 99.4 and HCT116 PTEN-null 38.0.
`Cc1ccc(CN(CC2CCCO2)C(=O)CN2C(=O)C(C(C)C)Oc3ccccc32)o1` (configuration not stated) gave HUVEC prolif 384 106.2, HCT116 bCat-KO 72.9, H69AR inhibit 38.3*, Fibroblast inh 91.9 and HCT116 PTEN-null 72.9.
`CCOCCOC(=O)c1[nH]c2c(c1C)C(=O)CC(c1ccc(N(C)C)cc1)C2` (configuration not stated) gave HCT116 bCat-KO 41.9 and HCT116 PTEN-null 35.3.
For Cc1cc(N2CCCC2)nc(SCC(=O)c2ccccc2)n1 the results were HUVEC prolif 384 100.6, HCT116 bCat-KO 88.6, H69AR inhibit 74.5, Fibroblast inh 96.3 and HCT116 PTEN-null 87.3.
`CC(C)(C)c1ccc(C(=O)Nc2ccc(NC(=O)c3ccco3)cc2)cc1` gave HUVEC prolif 384 43.1, HCT116 bCat-KO 8.0, H69AR inhibit 33.4*, Fibroblast inh 27.6* and HCT116 PTEN-null 22.8.
Screening Cc1ccc(/C=C/C(=O)NC2CCCCCCC2)o1 returned HCT116 bCat-KO 44.8 and HCT116 PTEN-null 52.6.
`COc1ccc(C(C)NC(=O)c2cccc([N+](=O)[O-])c2)cc1OC` (configuration not stated) gave HCT116 bCat-KO 88.6 and HCT116 PTEN-null 92.6.
`CC(C)CNC(=O)c1cccc(NC(=O)c2ccc(NC(=O)c3ccco3)cc2)c1` gave HUVEC prolif 384 75.4, HCT116 bCat-KO 47.8, H69AR inhibit 28.0*, Fibroblast inh 81.8 and HCT116 PTEN-null 39.9.
`Cc1cc(C(=O)CN2C(=O)NC(c3ccccc3)(c3ccccc3)C2=O)c(C)n1Cc1ccccc1` gave HUVEC prolif 384 106.3, HCT116 bCat-KO 81.5, H69AR inhibit 102.6, Fibroblast inh 93.3 and HCT116 PTEN-null 68.3.
For CCCCc1ccc(Nc2nc(CCC)cc(=O)[nH]2)cc1 the results were HUVEC prolif 384 2.5*, HCT116 bCat-KO 88.4, H69AR inhibit 57.7, Fibroblast inh 75.2 and HCT116 PTEN-null 75.4.
Screening CCCc1nc2ccccc2c(C(=O)OC(C)C(=O)NCc2ccc3c(c2)OCO3)c1CC (configuration not stated) returned HCT116 bCat-KO 44.6 and HCT116 PTEN-null 48.1.
`CCOC(=O)C1=C(C)N=c2s/c(=C/c3ccccc3)c(=O)n2C1c1ccc(OC)c(OC)c1` (configuration not stated) gave HCT116 bCat-KO 61.2 and HCT116 PTEN-null 52.3.
For Cc1ccc(C(=O)NNC(=O)C2CCN(c3nccc(C)n3)CC2)cc1 the results were HCT116 bCat-KO 94.3 and HCT116 PTEN-null 95.8.
COc1ccc(CNC(=O)COC(=O)C2CCC(C(C)(C)C)CC2)cc1 (configuration not stated) was read as HCT116 bCat-KO 97.3 and HCT116 PTEN-null 88.9.
`COc1cc2c(cc1OC)CN(C(=S)Nc1c(C)cccc1C)CC2` gave HCT116 bCat-KO 100.1 and HCT116 PTEN-null 98.9.
O=C(NOC(=O)c1ccccc1Cl)c1cccs1 was read as HUVEC prolif 384 85.5, HCT116 bCat-KO 103.3, H69AR inhibit 80.8, Fibroblast inh 97.5 and HCT116 PTEN-null 95.5.
For Cc1ccc(Cl)cc1N1CCN(Cc2nc3c(c(=O)[nH]c(=O)n3C)n2CCc2ccccc2)CC1 the results were HUVEC prolif 384 36.9, HCT116 bCat-KO 11.1, H69AR inhibit 4.3*, Fibroblast inh 17.7* and HCT116 PTEN-null 16.9.
For O=c1cc(-c2ccccc2)[nH]n1-c1ccc([N+](=O)[O-])cc1 the results were HCT116 bCat-KO 85.3 and HCT116 PTEN-null 78.6.
Screening COc1cc(/C=C(/C#N)c2nc3ccccc3[nH]2)ccc1OCC(=O)Nc1ccccc1C(C)C returned HCT116 bCat-KO 1.2* and HCT116 PTEN-null 0.7*.
For COC(=O)C1=C(O)/C(=C\c2ccc(CNC(=O)C(=O)Nc3ccc(C)cc3)o2)N=C1C the results were HUVEC prolif 384 59.9, HCT116 bCat-KO 35.5, H69AR inhibit 25.4*, Fibroblast inh 24.9* and HCT116 PTEN-null 38.5.
For CC1CCC(NC(=O)C2c3ccccc3C(=O)N2Cc2cccs2)CC1 (configuration not stated) the results were HCT116 bCat-KO 81.3 and HCT116 PTEN-null 72.1.
`Cc1ccc(NC(=O)N2CCCN(Cc3ccc(F)cc3)C2)cc1C` gave HUVEC prolif 384 37.6, HCT116 bCat-KO 51.0, H69AR inhibit 28.1* and HCT116 PTEN-null 48.4.
CCn1nc([N+](=O)[O-])c(C(C#N)c2nc3ccccc3n2C)c(Cl)c1=O (configuration not stated) was read as HCT116 bCat-KO 83.2 and HCT116 PTEN-null 87.3.
Screening Cc1cc(C)n(-c2ccc(C(=O)Nc3nc4ccccc4s3)cc2)n1 returned HUVEC prolif 384 60.2, HCT116 bCat-KO 91.6, H69AR inhibit 15.2*, Fibroblast inh 102.2 and HCT116 PTEN-null 90.1.
Screening CC1(C)CC(=O)C(C(C2=C(O)CC(C)(C)CC2=O)c2ccc(Br)s2)C(=O)C1 (configuration not stated) returned HCT116 bCat-KO 77.8 and HCT116 PTEN-null 79.1.
For Cc1nc2c(=O)n(C)c(=O)n(C)c2nc1Cl the results were HCT116 bCat-KO 3.6* and HCT116 PTEN-null 4.2.
Cc1ccc(S(=O)(=O)NNC(=O)C2CCN(S(=O)(=O)c3ccc(C)cc3)CC2)cc1 was read as HCT116 bCat-KO 98.1 and HCT116 PTEN-null 92.2.
For CCn1c2ccccc2c2cc(NC(=O)CSc3nnc(-c4ccc(OC)c(OC)c4)n3N)ccc21 the results were HUVEC prolif 384 83.2, HCT116 bCat-KO 51.7, H69AR inhibit 22.0*, Fibroblast inh 106.8 and HCT116 PTEN-null 61.3.
COc1cc(C2C3=C(Nc4ncnn42)c2ccccc2CC3)cc(OC)c1OC (configuration not stated) was read as HUVEC prolif 384 54.0, HCT116 bCat-KO 16.4, H69AR inhibit 29.1*, Fibroblast inh 50.4 and HCT116 PTEN-null 13.8.
Screening CCOC(=O)Cc1c(C)nc2c(-c3ccc(OC)cc3)c(C)nn2c1C returned HUVEC prolif 384 71.2, HCT116 bCat-KO 81.1, H69AR inhibit 23.1*, Fibroblast inh 76.9 and HCT116 PTEN-null 90.0.
